Laboratory results: ChEMBL document CHEMBL3621107, “Ring fusion strategy for synthesis and lead optimization of sulfur-substituted anthra[1,2-c][1,2,5]thiadiazole-6,11-dione derivatives as promising scaffold of antitumor agents” (Eur J Med Chem, 2015)

Key:
Assay type in all cases: functional
TK-10 = assay: Cytotoxicity against human TK10 cells assessed as cell growth at 10 uM after 48 hrs by SRB assay relative to control; conditions: TK-10, 48 h, read-out: Activity
In short: (§1)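 NCI-60 one-dose screen run by NCI DTP: each cell line exposed to a single 10 µM dose, and percentage growth recorded against untreated growth.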

SF-268 = assay: Cytotoxicity against human SF268 cells assessed as cell growth at 10 uM after 48 hrs by SRB assay relative to control; conditions: SF-268, 48 h, read-out: Activity
In short: (§2)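 First-stage NCI DTP one-dose screen against the 60 human tumour cell line panel. Compounds were tested at a single 10 μM level, and results are given as growth percentage.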

COLO 205 = assay: Cytotoxicity against human COLO205 cells assessed as cell growth at 10 uM after 48 hrs by SRB assay relative to control; conditions: COLO 205, 48 h, read-out: Activity
In short: (§3)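 First-stage NCI-60 screen by the NCI Developmental Therapeutics Program. Each compound was tested once at a single concentration of 10 μM against the 60-cell-line panel. Growth percentage was reported for each cell line.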

HOP-92 = assay: Cytotoxicity against human HOP92 cells assessed as cell growth at 10 uM after 48 hrs by SRB assay relative to control; conditions: HOP-92, 48 h, read-out: Activity; in short: as §3
HT-29 = assay: Cytotoxicity against human HT-29 cells assessed as cell growth at 10 uM after 48 hrs by SRB assay relative to control; conditions: HT-29, 48 h, read-out: Activity; in short: as §3
SN12C = assay: Cytotoxicity against human SN12C cells assessed as cell growth at 10 uM after 48 hrs by SRB assay relative to control; conditions: read-out: Activity; in short: as §2
SNB-75 = assay: Cytotoxicity against human SNB75 cells assessed as cell growth at 10 uM after 48 hrs by SRB assay relative to control; conditions: SNB-75, 48 h, read-out: Activity; in short: as §1
BT-549 = assay: Cytotoxicity against human BT549 cells assessed as cell growth at 10 uM after 48 hrs by SRB assay relative to control; conditions: BT-549, 48 h, read-out: Activity; in short: as §3
UACC-62 = assay: Cytotoxicity against human UACC62 cells assessed as cell growth at 10 uM after 48 hrs by SRB assay relative to control; conditions: UACC-62, 48 h, read-out: Activity; in short: as §1
RXF 393 = assay: Cytotoxicity against human RXF393 cells assessed as cell growth at 10 uM after 48 hrs by SRB assay relative to control; conditions: RXF 393, 48 h, read-out: Activity; in short: as §2
SR = assay: Cytotoxicity against human SR cells assessed as cell growth at 10 uM after 48 hrs by SRB assay relative to control; conditions: read-out: Activity; in short: as §1
DU-145 = assay: Cytotoxicity against human DU145 cells assessed as cell growth at 10 uM after 48 hrs by SRB assay relative to control; conditions: DU-145, 48 h, read-out: Activity; in short: as §3
OVCAR-3 = assay: Cytotoxicity against human OVCAR3 cells assessed as cell growth at 10 uM after 48 hrs by SRB assay relative to control; conditions: OVCAR-3, 48 h, read-out: Activity; in short: as §2
SK-MEL-28 = assay: Cytotoxicity against human SK-MEL-28 cells assessed as cell growth at 10 uM after 48 hrs by SRB assay relative to control; conditions: SK-MEL-28, 48 h, read-out: Activity; in short: as §2
IGROV-1 = assay: Cytotoxicity against human IGROV1 cells assessed as cell growth at 10 uM after 48 hrs by SRB assay relative to control; conditions: IGROV-1, 48 h, read-out: Activity; in short: as §3
SK-MEL-5 = assay: Cytotoxicity against human SK-MEL-5 cells assessed as cell growth at 10 uM after 48 hrs by SRB assay relative to control; conditions: SK-MEL-5, 48 h, read-out: Activity; in short: as §2
OVCAR-8 = assay: Cytotoxicity against human OVCAR8 cells assessed as cell growth at 10 uM after 48 hrs by SRB assay relative to control; conditions: OVCAR-8, 48 h, read-out: Activity; in short: as §2
U-251 = assay: Cytotoxicity against human U251 cells assessed as cell growth at 10 uM after 48 hrs by SRB assay relative to control; conditions: U-251, 48 h, read-out: Activity; in short: as §1
LOX IMVI = assay: Cytotoxicity against human LOXIMVI cells assessed as cell growth at 10 uM after 48 hrs by SRB assay relative to control; conditions: read-out: Activity; in short: as §3
UO-31 = assay: Cytotoxicity against human UO31 cells assessed as cell growth at 10 uM after 48 hrs by SRB assay relative to control; conditions: UO-31, 48 h, read-out: Activity; in short: as §1
HCT-116 = assay: Cytotoxicity against human HCT116 cells assessed as cell growth at 10 uM after 48 hrs by SRB assay relative to control; conditions: HCT-116, 48 h, read-out: Activity; in short: as §3
NCI-H23 = assay: Cytotoxicity against human NCI-H23 cells assessed as cell growth at 10 uM after 48 hrs by SRB assay relative to control; conditions: NCI-H23, 48 h, read-out: Activity; in short: as §2
MCF7 = assay: Cytotoxicity against human MCF7 cells assessed as cell growth at 10 uM after 48 hrs by SRB assay relative to control; conditions: MCF7, 48 h, read-out: Activity; in short: as §3
HCC 2998 = assay: Cytotoxicity against human HCC2998 cells assessed as cell growth at 10 uM after 48 hrs by SRB assay relative to control; conditions: HCC 2998, 48 h, read-out: Activity; in short: as §3
CAKI-1 = assay: Cytotoxicity against human Caki1 cells assessed as cell growth at 10 uM after 48 hrs by SRB assay relative to control; conditions: CAKI-1, 48 h, read-out: Activity; in short: as §3
NCI-H460 = assay: Cytotoxicity against human NCI-H460 cells assessed as cell growth at 10 uM after 48 hrs by SRB assay relative to control; conditions: NCI-H460, 48 h, read-out: Activity; in short: as §2
K562 = assay: Cytotoxicity against human K562 cells assessed as cell growth at 10 uM after 48 hrs by SRB assay relative to control; conditions: K562, 48 h, read-out: Activity; in short: as §3
Malme-3M = assay: Cytotoxicity against human MALME-3M cells assessed as cell growth at 10 uM after 48 hrs by SRB assay relative to control; conditions: read-out: Activity; in short: as §3
RPMI-8226 = assay: Cytotoxicity against human RPMI8226 cells assessed as cell growth at 10 uM after 48 hrs by SRB assay relative to control; conditions: RPMI-8226, 48 h, read-out: Activity; in short: as §2
NCI-H322M = assay: Cytotoxicity against human NCI-H322M cells assessed as cell growth at 10 uM after 48 hrs by SRB assay relative to control; conditions: read-out: Activity; in short: as §2
OVCAR-4 = assay: Cytotoxicity against human OVCAR4 cells assessed as cell growth at 10 uM after 48 hrs by SRB assay relative to control; conditions: OVCAR-4, 48 h, read-out: Activity; in short: as §2
CCRF-CEM = assay: Cytotoxicity against human CCRF-CEM cells assessed as cell growth at 10 uM after 48 hrs by SRB assay relative to control; conditions: read-out: Activity; in short: as §3

SMILES | growth at 10 µM (TK-10) | growth at 10 µM (SF-268) | growth at 10 µM (COLO 205) | growth at 10 µM (HT-29) | growth at 10 µM (SN12C) | growth at 10 µM (SNB-75) | growth at 10 µM (UACC-62) | growth at 10 µM (RXF 393) | growth at 10 µM (SR) | growth at 10 µM (DU-145) | growth at 10 µM (OVCAR-3) | growth at 10 µM (SK-MEL-28) | growth at 10 µM (IGROV-1) | growth at 10 µM (SK-MEL-5) | growth at 10 µM (OVCAR-8) | growth at 10 µM (U-251) | growth at 10 µM (LOX IMVI) | growth at 10 µM (UO-31) | growth at 10 µM (HCT-116) | growth at 10 µM (NCI-H23) | also measured
O=C1c2ccccc2C(=O)c2c1cc(Sc1ccccc1Br)c1nsnc21 | 76.5% | -5.11% | 97.4% | 96.5% | 22.6% | 47.2% | 39.6% | -8.53% | 2.94% | 50.6% | -65.8% | 64.7% | 27.9% | 46.3% | 2.47% | 11.5% | -15.3% | 56.1% | 16.6% | 18% | growth at 10 µM (HOP-92): 37.6%; growth at 10 µM (BT-549): 52.2%; growth at 10 µM (MCF7): -6.39%; growth at 10 µM (HCC 2998): 78.4%; growth at 10 µM (CAKI-1): 29.7%; growth at 10 µM (NCI-H460): 58.2%; growth at 10 µM (K562): 29.7%; growth at 10 µM (Malme-3M): 35.3%; growth at 10 µM (RPMI-8226): 9.4%
O=C1c2ccccc2C(=O)c2c1ccc1nsnc21 | 97% | 16.3% | 112% | 117% | -73.3% | 79% | -82.3% | 20.1% | 4.96% | 40.8% | -15.5% | 15.5% | -88.3% | 8.52% | -10.1% | -89.3% | -50.6% | -79.3% | -50% | 16.1% | growth at 10 µM (NCI-H322M): 126%; growth at 10 µM (OVCAR-4): -94.4%; growth at 10 µM (MCF7): -50.7%; growth at 10 µM (HCC 2998): -0.74%; growth at 10 µM (CCRF-CEM): -30.8%; growth at 10 µM (CAKI-1): 1.97%; growth at 10 µM (NCI-H460): 77.4%; growth at 10 µM (K562): 49.6%; growth at 10 µM (Malme-3M): -71.6%; growth at 10 µM (RPMI-8226): -28%
